Laboratory results reported in ChEMBL document CHEMBL1128508, “Synthesis and biological evaluation of radioiodinated phospholipid ether stereoisomers” (J Med Chem, 1995).

What was measured:
Rattus norvegicus [1] = experiment: Biodistribution in ovary 48 hours after iv injection in walker tumor bearing rat; assay type: ADME, organism-based, Female gonad; conditions: in vivo
Outline: (§1)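 Female Sprague–Dawley rats (200–250 g) were inoculated in the right hind limb with 5.0 × 10⁶ Walker 256 cells in saline and used 6–10 days later, when tumors averaged 10 g. The radioiodinated agent, in 2–3% Tween-20/saline after ethanol removal, was given as 5–10 μCi in 0.5 mL by tail vein to anesthetized rats. Tissues were dissected, weighed and counted with decay correction. Values are % ID/g, mean ± SEM, n = 3.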

Rattus norvegicus [2] = experiment: Biodistribution in tumor 24 hours after iv injection in walker tumor bearing rat; assay type: ADME, organism-based; conditions: in vivo; outline: as §1
Rattus norvegicus [3] = experiment: Biodistribution in ovary 24 hours after iv injection in walker tumor bearing rat; assay type: ADME, organism-based, Female gonad; conditions: in vivo; outline: as §1
Rattus norvegicus [4] = experiment: Biodistribution in muscle 24 hours after iv injection in walker tumor bearing rat; assay type: ADME, organism-based, Muscle tissue; conditions: in vivo; outline: as §1
Rattus norvegicus [5] = experiment: Biodistribution in injected site 48 hours after iv injection in walker tumor bearing rat; assay type: ADME, organism-based; conditions: in vivo; outline: as §1
Rattus norvegicus [6] = experiment: Biodistribution in injected site 24 hours after iv injection in walker tumor bearing rat; assay type: ADME, organism-based; conditions: in vivo; outline: as §1
Rattus norvegicus [7] = experiment: Biodistribution in kidney 48 hours after iv injection in walker tumor bearing rat; assay type: ADME, organism-based; conditions: in vivo; outline: as §1
Rattus norvegicus [8] = experiment: Biodistribution in kidney 24 hours after iv injection in walker tumor bearing rat; assay type: ADME, organism-based; conditions: in vivo; outline: as §1
Rattus norvegicus [9] = experiment: Biodistribution in liver 24 hours after iv injection in walker tumor bearing rat; assay type: ADME, organism-based; conditions: in vivo; outline: as §1
Rattus norvegicus [10] = experiment: Ratio of the biodistribution in tumor to blood 24 hours after iv injection in walker tumor bearing rat; assay type: ADME, organism-based; conditions: tumour
Outline: (§2)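 Walker 256 tumor-bearing female Sprague–Dawley rats were given 5–10 μCi of radioiodinated agent in Tween-20/saline iv by tail vein (n = 3 per time point). After dissection and decay-corrected counting, tumor % ID/g was divided by blood or liver % ID/g.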

Rattus norvegicus [11] = experiment: Ratio of the biodistribution in tumor to liver 48 hours after iv injection in walker tumor bearing rat; assay type: ADME, organism-based; conditions: in vivo; outline: as §2
Rattus norvegicus [12] = experiment: Biodistribution in lung 48 hours after iv injection in walker tumor bearing rat; assay type: ADME, organism-based; conditions: in vivo; outline: as §1
Rattus norvegicus [13] = experiment: Biodistribution in tumor 48 hours after iv injection in walker tumor bearing rat; assay type: ADME, organism-based; conditions: in vivo; outline: as §1
Rattus norvegicus [14] = experiment: Biodistribution in muscle 48 hours after iv injection in walker tumor bearing rat; assay type: ADME, organism-based, Muscle tissue; conditions: in vivo; outline: as §1
Rattus norvegicus [15] = experiment: Biodistribution in lung 24 hours after iv injection in walker tumor bearing rat; assay type: ADME, organism-based; conditions: in vivo; outline: as §1
Rattus norvegicus [16] = experiment: Biodistribution in duodenum 48 hours after iv injection in walker tumor bearing rat; assay type: ADME, organism-based; conditions: in vivo; outline: as §1
Rattus norvegicus [17] = experiment: Ratio of the biodistribution in tumor to liver 24 hours after iv injection in walker tumor bearing rat; assay type: ADME, organism-based; conditions: in vivo; outline: as §2
Rattus norvegicus [18] = experiment: Biodistribution in blood 48 hours after iv injection in walker tumor bearing rat; assay type: ADME, organism-based; conditions: in vivo; outline: as §1
Rattus norvegicus [19] = experiment: Biodistribution in duodenum 24 hours after iv injection in walker tumor bearing rat; assay type: ADME, organism-based; conditions: in vivo; outline: as §1
Rattus norvegicus [20] = experiment: Biodistribution in thyroid 24 hours after iv injection in walker tumor bearing rat; assay type: ADME, organism-based, Thyroid gland; conditions: in vivo; outline: as §1
Rattus norvegicus [21] = experiment: Biodistribution in spleen 24 hours after iv injection in walker tumor bearing rat; assay type: ADME, organism-based; conditions: in vivo; outline: as §1
Rattus norvegicus [22] = experiment: Biodistribution in blood 24 hours after iv injection in walker tumor bearing rat; assay type: ADME, organism-based; conditions: in vivo; outline: as §1
Rattus norvegicus [23] = experiment: Biodistribution in liver 48 hours after iv injection in walker tumor bearing rat; assay type: ADME, organism-based; conditions: in vivo; outline: as §1
Rattus norvegicus [24] = experiment: Biodistribution in plasma 24 hours after iv injection in walker tumor bearing rat; assay type: ADME, organism-based; conditions: in vivo; outline: as §1
Rattus norvegicus [25] = experiment: Biodistribution in plasma 48 hours after iv injection in walker tumor bearing rat; assay type: ADME, organism-based; conditions: in vivo; outline: as §1
Rattus norvegicus [26] = experiment: Biodistribution in thyroid 48 hours after iv injection in walker tumor bearing rat; assay type: ADME, organism-based, Thyroid gland; conditions: in vivo; outline: as §1
Rattus norvegicus [27] = experiment: Biodistribution in spleen 48 hours after iv injection in walker tumor bearing rat; assay type: ADME, organism-based; conditions: in vivo; outline: as §1
Rattus norvegicus [28] = experiment: Ratio of the biodistribution in tumor to blood 48 hours after iv injection in walker tumor bearing rat; assay type: ADME, organism-based; conditions: in vivo; outline: as §2

Row | SMILES | ID/g (Rattus norvegicus [1]) | ID/g (Rattus norvegicus [2]) | ID/g (Rattus norvegicus [3]) | ID/g (Rattus norvegicus [4]) | ID/g (Rattus norvegicus [5]) | ID/g (Rattus norvegicus [6]) | ID/g (Rattus norvegicus [7]) | ID/g (Rattus norvegicus [8]) | ID/g (Rattus norvegicus [9]) | ID/g (Rattus norvegicus [10]) | ID/g (Rattus norvegicus [11]) | ID/g (Rattus norvegicus [12]) | ID/g (Rattus norvegicus [13]) | ID/g (Rattus norvegicus [14]) | ID/g (Rattus norvegicus [15]) | ID/g (Rattus norvegicus [16]) | ID/g (Rattus norvegicus [17]) | ID/g (Rattus norvegicus [18]) | ID/g (Rattus norvegicus [19]) | ID/g (Rattus norvegicus [20]) | further results
1 | CO[C@H](COCCCCCCCCCCCCc1cccc(I)c1)COP(=O)([O-])OCC[N+](C)(C)C | 0.14% | 0.55% | 0.28% | 0.04% | 0.25% | 0.23% | 0.2% | 0.33% | 0.52% | 11 | 1.7 | 0.14% | 0.43% | 0.02% | 0.29% | 0.34% | 1.1 | 0.03% | 0.73% | 23.81% | ID/g (Rattus norvegicus [21]): 0.37%; ID/g (Rattus norvegicus [22]): 0.05%; ID/g (Rattus norvegicus [23]): 0.25%; ID/g (Rattus norvegicus [24]): 0.06%; ID/g (Rattus norvegicus [25]): 0.03%; ID/g (Rattus norvegicus [26]): 24.11%; ID/g (Rattus norvegicus [27]): 0.1%; ID/g (Rattus norvegicus [28]): 14.3
2 | COC(COCCCCCCCCCCCCc1cccc(I)c1)COP(=O)([O-])OCC[N+](C)(C)C (racemic) | 0.27% | 0.85% | 0.37% | 0.04% | 0.17% | 0.24% | 0.24% | 0.46% | 0.81% | 12.1 | 1.6 | 0.2% | 0.56% | 0.03% | 0.34% | 0.44% | 1.1 | 0.05% | 1.12% | 47.22% | ID/g (Rattus norvegicus [21]): 0.42%; ID/g (Rattus norvegicus [22]): 0.07%; ID/g (Rattus norvegicus [23]): 0.35%; ID/g (Rattus norvegicus [24]): 0.1%; ID/g (Rattus norvegicus [25]): 0.05%; ID/g (Rattus norvegicus [26]): 24.44%; ID/g (Rattus norvegicus [27]): 0.17%; ID/g (Rattus norvegicus [28]): 11.2
3 | CO[C@@H](COCCCCCCCCCCCCc1cccc(I)c1)COP(=O)([O-])OCC[N+](C)(C)C | 0.14% | 0.78% | 0.31% | 0.05% | 0.24% | 0.26% | 0.16% | 0.37% | 0.53% | 11.1 | 2 | 0.14% | 0.45% | 0.02% | 0.35% | 0.23% | 1.5 | 0.03% | 1.04% | 10.33% | ID/g (Rattus norvegicus [21]): 0.43%; ID/g (Rattus norvegicus [22]): 0.07%; ID/g (Rattus norvegicus [23]): 0.23%; ID/g (Rattus norvegicus [24]): 0.06%; ID/g (Rattus norvegicus [25]): 0.03%; ID/g (Rattus norvegicus [26]): 13.69%; ID/g (Rattus norvegicus [27]): 0.1%; ID/g (Rattus norvegicus [28]): 15
